ChEMBL document CHEMBL1134623, “Design and synthesis of a series of (2R)-N(4)-hydroxy-2-(3-hydroxybenzyl)-N(1)- [(1S,2R)-2-hydroxy-2,3-dihydro-1H-inden-1-yl]butanediamide derivatives as potent, selective, and orally bioavailable aggrecanase inhibitors” (J Med Chem, 2001)
pIC50, pKi: −log10 of the molar value.

Legend:
[1] = Inhibition of aggrecanase; parameters: species or system Homo sapiens
In short: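 Enzyme was a partially purified preparation from IL-1-stimulated bovine nasal cartilage. No amino acid sequence was available for it when screening began.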

Neutrophil collagenase = Neutrophil collagenase (Homo sapiens, UniProt P22894); assay: Inhibition of matrix metalloprotease-8
Sequence of Neutrophil collagenase (P22894 whole entry): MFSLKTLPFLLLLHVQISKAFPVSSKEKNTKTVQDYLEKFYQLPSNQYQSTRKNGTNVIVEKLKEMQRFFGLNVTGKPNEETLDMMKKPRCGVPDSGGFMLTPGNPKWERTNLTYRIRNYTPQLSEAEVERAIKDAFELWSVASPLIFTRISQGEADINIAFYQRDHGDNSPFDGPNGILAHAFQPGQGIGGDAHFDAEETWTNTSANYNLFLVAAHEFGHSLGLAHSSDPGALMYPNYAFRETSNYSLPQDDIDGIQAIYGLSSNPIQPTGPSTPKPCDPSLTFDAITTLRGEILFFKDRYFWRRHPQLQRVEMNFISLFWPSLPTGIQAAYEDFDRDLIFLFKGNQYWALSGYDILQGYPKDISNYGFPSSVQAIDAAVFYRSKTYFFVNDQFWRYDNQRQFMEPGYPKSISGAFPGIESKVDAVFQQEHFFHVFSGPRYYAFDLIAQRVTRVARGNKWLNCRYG

[2] = biological target: Matrix metalloproteinase-9 (Homo sapiens, UniProt P14780); assay: Inhibition of human matrix metalloprotease-9
Sequence of Matrix metalloproteinase-9 (P14780 whole entry): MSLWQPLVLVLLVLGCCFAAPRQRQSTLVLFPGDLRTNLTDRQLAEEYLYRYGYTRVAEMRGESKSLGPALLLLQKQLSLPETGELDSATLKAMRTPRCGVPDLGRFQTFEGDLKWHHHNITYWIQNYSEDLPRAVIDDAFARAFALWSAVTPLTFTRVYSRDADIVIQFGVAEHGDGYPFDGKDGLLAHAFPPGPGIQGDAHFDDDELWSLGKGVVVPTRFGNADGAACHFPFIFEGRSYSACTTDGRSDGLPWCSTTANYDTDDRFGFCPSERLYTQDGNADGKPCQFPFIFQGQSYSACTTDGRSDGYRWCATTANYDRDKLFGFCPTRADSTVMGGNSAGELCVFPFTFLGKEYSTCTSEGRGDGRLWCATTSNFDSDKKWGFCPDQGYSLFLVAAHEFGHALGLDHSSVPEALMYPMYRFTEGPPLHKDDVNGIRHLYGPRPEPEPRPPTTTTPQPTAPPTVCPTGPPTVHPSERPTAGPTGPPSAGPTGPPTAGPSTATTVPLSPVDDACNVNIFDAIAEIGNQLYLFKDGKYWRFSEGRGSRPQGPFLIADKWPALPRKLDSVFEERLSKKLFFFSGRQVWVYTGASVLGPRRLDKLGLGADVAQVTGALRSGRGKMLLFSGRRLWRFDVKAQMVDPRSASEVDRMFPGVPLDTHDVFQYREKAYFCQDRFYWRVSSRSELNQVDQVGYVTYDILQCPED

[3] = biological target: 72 kDa type IV collagenase (Homo sapiens, UniProt P08253); assay: Inhibition of matrix metalloprotease-2
Sequence of 72 kDa type IV collagenase (P08253 whole entry): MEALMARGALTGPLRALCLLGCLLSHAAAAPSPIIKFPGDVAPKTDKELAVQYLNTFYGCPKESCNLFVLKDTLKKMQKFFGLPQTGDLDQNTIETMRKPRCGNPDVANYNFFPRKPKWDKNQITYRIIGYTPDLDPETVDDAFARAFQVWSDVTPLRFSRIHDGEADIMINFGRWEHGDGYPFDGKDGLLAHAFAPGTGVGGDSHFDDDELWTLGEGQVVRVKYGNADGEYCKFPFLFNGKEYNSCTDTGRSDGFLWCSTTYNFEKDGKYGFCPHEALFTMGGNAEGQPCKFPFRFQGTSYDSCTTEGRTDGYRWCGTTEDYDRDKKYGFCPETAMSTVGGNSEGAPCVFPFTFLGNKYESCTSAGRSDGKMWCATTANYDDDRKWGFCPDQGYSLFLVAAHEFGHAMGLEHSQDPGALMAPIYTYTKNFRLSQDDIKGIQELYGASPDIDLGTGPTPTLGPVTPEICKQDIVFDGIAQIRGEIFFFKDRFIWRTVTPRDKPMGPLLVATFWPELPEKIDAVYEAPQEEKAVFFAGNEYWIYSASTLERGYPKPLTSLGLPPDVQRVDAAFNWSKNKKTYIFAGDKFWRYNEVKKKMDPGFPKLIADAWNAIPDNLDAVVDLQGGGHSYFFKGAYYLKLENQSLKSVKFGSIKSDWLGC

Interstitial collagenase = biological target: T1, Interstitial collagenase (Homo sapiens, UniProt P03956); assay: Inhibition of matrix metalloprotease-1
T1 sequence (P03956 whole entry): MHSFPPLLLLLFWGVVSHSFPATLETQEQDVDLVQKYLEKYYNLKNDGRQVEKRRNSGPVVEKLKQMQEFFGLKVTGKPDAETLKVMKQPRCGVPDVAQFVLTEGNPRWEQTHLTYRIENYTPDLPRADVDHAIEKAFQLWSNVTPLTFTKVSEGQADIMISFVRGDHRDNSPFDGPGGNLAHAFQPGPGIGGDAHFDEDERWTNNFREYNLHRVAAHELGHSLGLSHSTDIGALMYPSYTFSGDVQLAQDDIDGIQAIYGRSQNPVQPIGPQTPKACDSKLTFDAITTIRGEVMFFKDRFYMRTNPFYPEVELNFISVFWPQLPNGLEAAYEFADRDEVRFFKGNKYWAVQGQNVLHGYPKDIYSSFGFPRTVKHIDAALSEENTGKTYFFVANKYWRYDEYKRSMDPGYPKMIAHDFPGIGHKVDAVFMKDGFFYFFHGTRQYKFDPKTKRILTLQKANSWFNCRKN

SMILES	pIC50 [1]	pKi (Neutrophil collagenase)	pKi [2]	pKi [3]	pKi (Interstitial collagenase)
CNC(=O)[C@H](Cc1ccc(OC)cc1)NC(=O)[C@@H](CC(=O)NO)CC(C)C	6.43	9.15	> 9.00	–	–
O=C(C[C@@H](Cc1cccc(O)c1)C(=O)N[C@H]1c2ccccc2C[C@H]1O)NO	7.19	5.07	5.48	5.82	4.51
O=C(C[C@@H](Cc1ccc(O)cc1)C(=O)N[C@@H]1CCc2ccccc21)NO	5.88	4.82	4.67	4.50	4.12
COc1cccc(C[C@H](CC(=O)NO)C(=O)N[C@H]2c3ccccc3C[C@H]2O)c1	5.50	5.92	4.81	5.18	4.02
CC(C)C[C@H](CC(=O)NO)C(=O)N[C@H]1c2ccccc2C[C@H]1O	5.77	7.43	6.79	7.14	7.09
O=C(NO)[C@@H](NCC1CC1)[C@@H](Cc1cccc(O)c1)C(=O)N[C@H]1c2ccccc2C[C@H]1O	7.92	6.77	5.35	5.20	4.48
O=C(C[C@@H](Cc1ccc(O)cc1)C(=O)N[C@H]1c2ccccc2C[C@H]1O)NO	6.74	7.15	6.78	6.39	6.02
CC(C)C[C@H](CC(=O)NO)C(=O)N[C@@H]1c2ccccc2C[C@@H]1O	4.88	6.52	5.38	5.81	5.96
O=C(C[C@@H](Cc1ccc2c(c1)OCO2)C(=O)N[C@H]1c2ccccc2C[C@H]1O)NO	6.10	4.40	4.66	4.46	4.30
CNC(=O)[C@H](Cc1ccc(OC)cc1)NC(=O)[C@@H](CC(=O)NO)Cc1ccc(O)cc1	6.48	9.35	8.49	8.37	7.97
COc1ccc(C[C@H](CC(=O)NO)C(=O)N[C@H]2c3ccccc3C[C@H]2O)cc1	7.79	8.04	6.69	7.28	5.93
